# TMEM16A inh: TMEM16A chloride channel inhibitors, primary screen, cell-based, HTS. HEK293 TMEM16A/YFP iodide influx fluorescence, ionomycin. AID 588511, 2011. Anoctamin-1 (Mus musculus), Q8BHY3. actives 1.2% (n = 310,000). normalized B-score (activity score, 25-100; higher = stronger inhibition) at 10 µM;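 active = ratio plate-corrected score three or more library SD toward inhibition, starting fluorescence score within five deviations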;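 also: score derived from kinetic fluorescence span divided by baseline fluorescence per well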
# CHT block: inhibitors of human choline transporter CHT | High affinity choline transporter 1 (Homo sapiens), Q9GZV3 | CHT-expressing cells, membrane potential dye, choline response; hits give low values | B-score at 10 µM | actives 0.86% (n = 310,000) | AID 488975, 2010;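 active = B-score over 3 SD under the library average, and starting fluorescence ratio not unusually high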;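 also: choline stimulus applied at its EC90 after an EC20 pre-addition; B-score computed on integrated fluorescence ratio after choline addition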
# IMP-1 inh: IMP-1 metallo-beta-lactamase inhibitors, primary screen, biochemical, epi-absorbance readout, Pseudomonas aeruginosa enzyme | metallo-beta-lactamase IMP-1 (Pseudomonas aeruginosa) | purified IMP-1, nitrocefin hydrolysis, epi-absorbance fluorescence | inhibition, % at 5.6 µM | actives 0.45% (n = 290,000) | AID 1556, 2009;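 active = inhibition above the mean plus 3 SD of all compounds in the same screening run, cut at about 4.5% in these data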;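 also: 0% = IMP-1 with DMSO and 100% = DMSO wells lacking enzyme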
#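 System: purified IMP-1 / Input: IMP-1 dispensed at 0.2 nM / Medium: 50 mM HEPES pH 7.1, 50 µM ZnSO4, 0.05% Brij 35 / Timing: 15 min enzyme–compound preincubation, then 25 min nitrocefin reaction, 25 °C / Technique: plate fluorescence quenching by hydrolysis product, ex 480/em 530 nm / Repeats: singlicate testing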
# CHT allo act: CHT positive allosteric modulators, primary screen, cell-based, membrane potential dye, choline EC20; CHT-expressing cells; hits give high values; LV-AA mutant CHT in HEK293 cells; B-score at 10 µM; actives 0.49% (n = 310,000); AID 488977, 2010;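 active = initial fluorescence not abnormally high and integrated response B-score, plate-corrected, over 3 SD above library mean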
# VIM-2 inh: VIM-2 metallo-beta-lactamase inhibitors, primary screen, biochemical, epi-absorbance readout, Pseudomonas aeruginosa enzyme; actives 0.89% (n = 290,000); inhibition, % at 5.6 µM; purified VIM-2, nitrocefin hydrolysis, epi-absorbance fluorescence;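 active = inhibition above the mean of all tested compounds plus 3 SD, cutoff set per screening run, cut at about 7.5% in these data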;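 also: red hydrolysis product quenches plate fluorescence so inhibitors raise well fluorescence; 0% = enzyme with DMSO and 100% = DMSO without enzyme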
# TMEM16A act: TMEM16A chloride channel activators or potentiators, primary screen, cell-based, HTS; Anoctamin-1 (Mus musculus), Q8BHY3; HEK293 TMEM16A/YFP-H148Q/I152L, iodide quench fluorescence; hits give low values; B-score at 10 µM; actives 0.3% (n = 340,000);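 active = fluorescence-ratio B-score plate-corrected deviation score at least 3 library SD below zero, with starting fluorescence score within 5 deviations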;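 also: channel opened by trigger with iodide after compound preincubation; score built on the fluorescence ratio of max minus min over baseline; more negative score means more quench and so TMEM16A activation or potentiation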
# CHT act confirm: CHT activators, confirmation, cell-based, membrane potential dye, duplicate; shares compounds with CHT allo act; CHT-expressing cells, membrane potential dye fluorescence (FDSS); % of choline EC20–EC90 response window; HEK293 expressing CHT LV-AA mutant; choline added at its EC20; activation, % at 10 µM; actives 91% (n = 2,500); AID 504833, 2011;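 active = primary screen active, with duplicate mean activation above negative control mean plus 3 SD, cut at about 11% in these data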
# HEK293 MP dye: membrane potential response in parental HEK293 cells, counter-screen for CHT activator project, cell-based, membrane potential dye; shares compounds with CHT allo act; membrane potential dye fluorescence (FDSS); measured after EC20 choline addition; ratio readout change at 10 µM, hits read low; actives 62% (n = 2,500); AID 623908, 2012;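 active = duplicate-averaged ratio beyond 3 SD from buffer wells, up or down, though filed actives are nearly all decreases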
# * hit, by the source's call; i = inactive; · = no result given. The list is not random: actives were taken first. Their share in the collection is about 3.4%.
SMILES,TMEM16A inh,CHT block,IMP-1 inh,CHT allo act,VIM-2 inh,TMEM16A act,CHT act confirm,HEK293 MP dye
Nc1nc2ccccc2n1CCOc1ccc(Cl)cc1,i,i,-5,i,-3,i,·,·
CCCc1cc(=O)n2nc(N3CCC(C(=O)NCc4ccc(C)o4)CC3)sc2n1,i,i,0,i,0,i,·,·
CCCCn1c(N)c(N(CC)C(=O)c2ccc(C#N)cc2)c(=O)[nH]c1=O,i,i,-4,i,-2,i,·,·
CN1CCN(c2nc3c(c(=O)n(C)c(=O)n3C)n2CCSc2nc3ccccc3s2)CC1,i,i,0,7.4*,2,·,65*,-46*
NS(=O)(=O)OCc1ccc(C(F)(F)F)cc1,i,i,-2,i,0,i,·,·
O=C(c1ccccc1-c1ccccc1)N1CCN(c2ccccn2)CC1,i,i,-2,i,-2,i,38*,i
O=C(NC1CCCC1)C(c1ccc(O)cc1)N(CC1CCCO1)C(=O)C1COc2ccccc2O1 (configuration not stated),i,i,-2,i,-1,i,·,·
Cc1ccc(-c2noc(CNS(=O)(=O)c3ccccc3)n2)cc1,i,i,0,i,0,i,·,·
O=S(=O)(c1ccc(C2CCCCC2)cc1)N1CCOCC1,i,i,1,i,1,i,·,·
CCCCCn1c(SCCN2CCOCC2)nc2c1c(=O)[nH]c(=O)n2C,i,i,-1,i,0,i,39*,-37*
COc1ccc(-c2[nH]ncc2CNCc2cc(C)n(C)n2)c(F)c1,i,i,-1,7.8*,-1,i,45*,-60*
O=C(NCC(=O)N(CCc1ccccc1)C(C(=O)NC1CCCC1)c1cccnc1)c1ccco1 (configuration not stated),i,i,-3,i,-2,i,·,·
CS(=O)(=O)N1CCc2cc(C(=O)Nc3ccc(COCC(F)(F)F)cc3)ccc21,i,i,-1,i,-1,i,·,·
COc1ccc(S(=O)(=O)Nc2ccccc2N2CCOCC2)cc1OC,·,·,·,·,·,i,·,·
COc1ccc(/C=C2/SC(=S)N(CCC(=O)N3CCN(C)CC3)C2=O)cc1,i,i,-1,i,4,i,·,·
CSc1ccc(CC(=O)N2CCC(n3nccc3NC(=O)C3CC3)CC2)cc1,i,i,-2,i,-1,i,·,·
Cc1cccc(NC(=O)C(=O)NCC2CCCO2)c1 (configuration not stated),i,i,-1,i,-1,i,·,·
O=Cc1ccc(Sc2ncccn2)o1,·,·,-3,·,-1,i,·,·
CC(=O)Nc1nc2ccc(S(=O)(=O)N3CCCCC3)cc2s1,i,i,-1,i,-2,i,·,·
C#CCOCCOCCOCCNc1nc(N2CCN(C(=O)C([C@@H](C)CC)n3cc(C(N)CC(C)C)nn3)CC2)nc(N2CCN(C(=O)[C@H](CCCCN)n3cc(C(N)COC(=O)C(F)(F)F)nn3)CC2)n1 (some centres not stated),i,i,·,i,·,·,·,·
CCCCNC(=O)COCc1cc(-c2ccc3c(c2)OCO3)on1,i,i,-1,10*,-5,i,29*,i
O=C(NCc1ccccn1)c1c(Cl)cccc1Cl,i,i,-2,i,-3,i,·,·
